Laboratory results reported in PubChem BioAssay AID504653 (Molecular Libraries Program, Specialized Chemistry Center, …, 2011).
Calls of active or inactive are those of the source.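 Rule for the calls: active = caspase 3/7 peak fold activation above 5 at a dose under 20 µM within 7 h; inactive = the rest.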

System: SW403 caspase-3/7 Glo luminescence, 7 h
Assay: apoptosis induction by VCP inhibitors – cell-based, mechanism study for p97 inhibitor project (AID 504653)
Details: active compounds read high
Procedure, shortened: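 test system = SW403 cells | control set = 1 % DMSO reference | schedule = 7 h compound exposure, then 1 h reagent incubation at room temperature | technique = Caspase-3/7 Glo reagent, luminescence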

Structure (SMILES) | maximal fold activation
COc1cccc2c(NCc3ccccc3)nc(-n3c(N)nc4cc(Cl)c(Cl)cc43)nc12 | 1.6 (inactive)
c1ccc(CNc2nc(N3CCOc4ccccc43)nc3ccsc23)cc1 | 1.4 (inactive)
FC(F)(F)c1ccc(CNc2nc(NCc3ccccc3)c3ccccc3n2)cc1 | 26
COc1cccc2c(NCc3ccccc3)nc(N3CCOc4ccccc43)nc12 | 1.6 (inactive)
Fc1cccc(Nc2nc(NCc3ccccc3)c3ccccc3n2)c1 | 15 (inactive)
CCN(CC)CCOc1cccc2c(NCc3ccccc3)nc(N3CCOc4ccccc43)nc12 | 8 (inactive)
Clc1cccc(Nc2nc(NCc3ccccc3)c3ccccc3n2)c1 | 7.3 (inactive)
OCCOc1cccc2c(NCc3ccccc3)nc(N3CCOc4ccccc43)nc12 | 1.3 (inactive)
COc1cccc2c(NCc3ccccc3)nc(-n3c(N)nc4ccccc43)nc12 | 29
COc1cccc2c(NCc3ccccc3)nc(Nc3nc4ccccc4n3C)nc12 | 16
c1ccc(CNc2nc(N3CCOc4ccccc43)nc3ccccc23)cc1 | 1.6 (inactive)

Next, values leading:

maximal fold activation | Structure (SMILES)
13 (inactive) | Cc1ccc(CNc2nc(NCc3ccccc3)c3ccccc3n2)cc1
12 (inactive) | COc1cccc2c(NCc3ccccc3)nc(NCc3ccccc3)nc12
3.3 (inactive) | COc1cccc(CNc2nc(NCc3ccccc3)c3ccccc3n2)c1
24 | COc1cccc2c(NCc3ccccc3)nc(NCc3cccs3)nc12
5.9 (inactive) | Fc1cccc(CNc2nc(NCc3ccccc3)c3ccccc3n2)c1
18 | Brc1cccc(CNc2nc(NCc3ccccc3)c3ccccc3n2)c1
